High-throughput results (PubChem)
An excerpt weighted towards active compounds, which were near 2.3% of everything screened.
PDI inh: inhibitors of human protein disulfide isomerase; 350,000 compounds, 0.052% hits; AID 588391; PDI insulin aggregation turbidity, A650, 90 min; inhibition, % at 10 µM; P07237;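 active = mean inhibition across replicates of 30% or more, whatever share of single replicates reach that level; inconclusive = mean inhibition below 30% while every single replicate reaches 30%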
Cneo AK release: Cryptococcus neoformans lysis via adenylate kinase release | C. neoformans lysis, adenylate kinase release luminescence, 4 h; normalised: neutral wells 0, clomiphene wells 100 | lysis activity, % at 15 µM | 360,000 compounds, 0.2% hits | AID 651654;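 active = mean lysis activity across replicates of at least 80%, whatever share of replicates individually reach that level; inactive = mean lysis activity below 80%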
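Material: C. neoformans cells; Schedule: 4 h static compound exposure, 37 °C, read 1 h post-reagent; Measured by: adenylate kinase release luminescence; Read-out: signal increase indicating cell lysis; Controls: Clomiphene as positive lysis control.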
DENV2 CPE: inhibitors of DENV2 cytopathic effect. DENV2-infected cells, cytopathic effect rescue, plate reader. CPE inhibition, % at 9.99 µM. 350,000 compounds, 1.7% hits. AID 651640; in the data active = CPE inhibition above about 20%, passing the limit was not always enough; inconclusive = no clear call, values can overlap the other calls; tested in BHK-21 cells;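 note: 0% = median of neutral control wells and 100% = median of positive control wells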
Statin myotox sup: protects C2C12 myotubes from simvastatin toxicity; ATP luminescence, 48 h; scaled: DMSO 0, geranylgeraniol control 100; rescue of ATP level, % at 7.49 µM; 330,000 compounds, 0.78% hits;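 active = mean ATP rescue above about 67%, or every replicate alone reaching that limit, limit read from the data, passing the limit was not always enough; inconclusive = no clear call, values can overlap the other calls; inactive = mean under the limit and some replicate under it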;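 note: myotubes were challenged with 10 µM simvastatin during compound exposure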
F508del corr: CFTR F508del correction in bronchial cells | CFBE cells, YFP halide quenching; stimulated with forskolin plus potentiator P3; % fluorescence drop versus neutral controls | activity (quench increase), % at 7.58 µM | 350,000 compounds, 0.36% hits | AID 720511;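 active = mean added fluorescence quench of at least 8% versus neutral control, with both replicates also reaching 8%; inconclusive = only one of the mean or replicate conditions met; inactive = mean below 8% and not both replicates reaching 8%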;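 note: cells transiently co-express mutant CFTR-F508del with the halide-sensitive YFP; corrector assay measuring rescue of mutant channel to the surface after 24 h compound exposure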
ERp5 block: ERp5 (human) disulfide isomerase inhibition. Q15084. ERp5 insulin aggregation, absorbance 650 nm, 90 min. inhibition, % at 9.99 µM. 350,000 compounds, 0.05% hits. AID 651711;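 active = mean replicate inhibition above about 25%, with every replicate also reaching it, limit read from the data, passing the limit was not always enough; inconclusive = only one of those two criteria met; inactive = neither criterion met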
Target sequence (Q15084 whole entry, looked up): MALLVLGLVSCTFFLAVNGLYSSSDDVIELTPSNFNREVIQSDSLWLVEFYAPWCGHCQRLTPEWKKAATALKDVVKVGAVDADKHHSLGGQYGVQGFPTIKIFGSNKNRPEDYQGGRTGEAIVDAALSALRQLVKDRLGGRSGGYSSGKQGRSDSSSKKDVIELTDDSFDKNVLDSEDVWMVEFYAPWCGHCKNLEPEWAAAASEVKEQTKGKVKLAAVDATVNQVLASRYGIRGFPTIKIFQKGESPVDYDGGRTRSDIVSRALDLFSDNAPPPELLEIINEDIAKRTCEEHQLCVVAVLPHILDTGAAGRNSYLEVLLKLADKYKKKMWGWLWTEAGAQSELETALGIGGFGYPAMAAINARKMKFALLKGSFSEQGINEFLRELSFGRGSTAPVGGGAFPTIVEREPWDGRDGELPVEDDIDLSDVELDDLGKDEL
* hit, by the source's call; u = inconclusive; x = no result shown; ! = not active in a repeat.

SMILES	PDI inh	Cneo AK release	DENV2 CPE	Statin myotox sup	F508del corr	ERp5 block
N#C/C(=C1\CCCN1)c1ccc2ccccc2n1	-6.0	0.6	x	76.8*	x	x
CC(=O)N1CCN(S(=O)(=O)c2cccc(C(=O)NCc3ccc(F)cc3)c2)CC1	-0.8	-0.1	0.6	77.4*	0.7	-1.5
COCC(=O)N1CCCCN2[C@H](C1)[C@@H](c1ccc(-c3ccc(F)cc3)cc1)[C@@H]2CO	x	1.1	16.3	x	-1.9	-2.8
CO[C@H]1O[C@H](CO)[C@@H](OC(=O)Nc2ccccc2)[C@H](OC(=O)Nc2ccccc2)[C@H]1OC(=O)Nc1ccccc1	x	-4.3	-9.7	x	-2.8	-1.3
O=C(NC1CCCCC1)[C@@H]1[C@@H](CO)[C@@H]2Cn3c(cccc3=O)[C@@H]2N1CC1CCCC1	x	x	-1.0	x	1.7	0.0
COc1ccc(C(=O)Nc2ccccc2C(=O)NCCCn2ccnc2)cc1	-4.0	-0.2	x	x	x	x
Cc1ccc(-c2nc(CS(=O)CC(=O)NC3CCCCC3)c(C)o2)cc1 (stereo not drawn)	10.5	1.1	-4.0	104.9*	-2.4	1.8
C[C@@H]1CN([C@@H](C)CO)C(=O)Cc2cc(NS(=O)(=O)c3cccs3)ccc2O[C@@H]1CN(C)C(=O)Nc1ccccc1	x	0.3	-7.9	-0.7	-0.3	9.1
C[C@@H]1CN([C@H](C)CO)C(=O)c2cc(NC(=O)Nc3ccc4c(c3)OCO4)ccc2O[C@@H](C)CCCCO[C@H]1CN(C)Cc1ccncc1	x	1.1	-9.3	x	-0.8	0.9
Cc1cc(C)c(NC(=O)C2CCC(=O)N2)c(C)c1 (stereo not drawn)	-1.0	735.4*	-0.7	-2.9	x	3.1
O=C(C1=C[C@@H](c2ccc(C(F)(F)F)cc2)C[C@@H](OCc2ccc(CO)cc2)O1)N1CCCC1	x	-11.8	-10.4	x	1.3	-1.2
Cc1noc(C)c1NC(=O)Nc1ccc2c(c1)CC(=O)N([C@@H](C)CO)C[C@H](C)[C@H](CN(C)Cc1ccc(-c3ccccc3)cc1)O2	x	x	2.0	-4.3	1.0	-5.0
Cc1noc(C)c1NC(=O)Nc1ccc2c(c1)C(=O)N([C@@H](C)CO)C[C@@H](C)[C@@H](CN(C)S(=O)(=O)c1c(C)noc1C)O2	x	3.1	-1.7	x	-0.4	11.5
CCC(=O)N1CC2(CCN(Cc3ccccc3Cl)CC2)c2c([nH]c3cc(OC)ccc23)[C@@H]1CO	x	x	23.6*	x	0.9	-2.7
Cn1cnc(S(=O)(=O)N[C@@H]2C=C[C@@H](CC(=O)N3CCN(c4ccccc4)CC3)O[C@H]2CO)c1	x	2.7	12.5	-3.3	-2.6	-5.8
COc1ccc2c3c([nH]c2c1)[C@H](CO)N(C(=O)C1CC1)CC31CN(C)C1	x	x	4.5	x	-0.1	-3.9
CCCN1C(=O)C(O)(C2CC(=O)CC(C)(C)O2)c2ccccc21 (stereo not drawn)	25.5	126.1*	x	-5.3	x	x
COc1ccc(NC(=O)N[C@H]2CC[C@@H](CCn3cc(C4(O)CCCC4)nn3)O[C@@H]2CO)cc1	x	0.1	93.2*	-0.8	-0.2	2.9
COCC(=O)Nc1ccc2c(c1)C(=O)N(C)C[C@H](OC)[C@@H](C)CN(C(=O)c1ccccc1)[C@@H](C)CO2	x	95.1*	-2.2	-6.0	0.6	14.2
C[C@@H]1CN([C@@H](C)CO)C(=O)c2cccc(NC(=O)CCCCCC(=O)Nc3ccccc3N)c2O[C@H]1CN(C)C(=O)Nc1ccc(F)cc1	x	x	48.5*	x	-4.0	-2.0
C/C=C\C(=O)Nc1cccc(C2=NOC3(C2)C[C@@H](C(N)=O)N(C(=O)c2ccc(Cl)cc2)C3)c1 (stereo partly drawn)	-1.3	-0.7	-7.0	12.2	-0.3	-1.3
C[C@@H]1CCCCO[C@@H](CN(C)C(=O)Nc2ccc(C(F)(F)F)cc2)[C@H](C)CN([C@@H](C)CO)C(=O)c2cc(NC(=O)c3ccccc3)ccc2O1	x	0.2	2.0	75.5*	0.1	-4.7
CCCCCCN1Cc2ccccc2C1	4.9	0.8	x	106.1*	x	x
Cc1ccc(F)cc1S(=O)(=O)N[C@H]1CCN(Cc2ccc(OC(C)C)cc2)C1	x	0.8	29.1*	x	4.5	2.3
CS(=O)(=O)c1ccc(C(=O)OCc2nnc(-c3ccc(Cl)cc3)o2)cc1[N+](=O)[O-]	89.5*	-7.2	x	-17.2	x	x
SMILES	PDI inh	Cneo AK release	DENV2 CPE	Statin myotox sup	F508del corr	ERp5 block
CC(C)NC(=O)N[C@H]1C=C[C@H](CC(=O)NCCCN(C)C)O[C@H]1CO	x	1.1	6.0	-3.4	-1.1	-4.2
O=C1CCC(C(=O)OCC(=O)Nc2ccc(SC(F)F)cc2)=NN1	2.1	1.5	29.1*	1.7	-3.8	-2.0
COc1ccc(S(=O)(=O)Nc2ccc3c(c2)CC(=O)N([C@@H](C)CO)C[C@@H](C)[C@H](CN(C)Cc2ccc(C(F)(F)F)cc2)O3)cc1	x	8.7	-2.3	75.6*	7.3	-1.8
COc1ccc(NC(=O)N[C@@H]2CC[C@@H](CCn3cc(-c4ccc(F)cc4)nn3)O[C@@H]2CO)cc1	x	0.9	6.0	-2.6	9.2*	5.1
C[C@H](O)C#Cc1cnc2c(c1)C(=O)N([C@@H](C)CO)C[C@@H](C)[C@H](CN(C)C(=O)Cc1ccncc1)O2	x	-0.5	1.7	-5.4	0.0	-5.5
CCCC#Cc1ccc2c(c1)O[C@H](CN(C)C(=O)COC)[C@@H](C)CN([C@H](C)CO)S2(=O)=O	x	4.5	23.1*	-13.2	-3.4	8.0
COc1ccc(NC(=O)C2CCCN2S(=O)(=O)c2ccc3c(c2)CCC(=O)N3)c(OC)c1 (stereo not drawn)	x	0.4	37.2*	-5.2	1.7	-7.1
C/C=C/c1ccc([C@@H]2[C@H]3CN(C(=O)Nc4ccc(OC)cc4)CCCCN3[C@H]2CO)cc1	x	114.3*	5.2	x	2.2	1.6
O=C(C[C@@H]1C[C@H]2c3cc(NC(=O)C4CCOCC4)ccc3O[C@H]2[C@@H](CO)O1)NCc1ccccn1	x	-4.7	-0.2	-0.5	0.8	-2.4
C/C(=N\NC(N)=O)c1cccc(Cl)c1	0.1	x	37.6*	x	-4.5	-0.7
Cc1oc(C(=O)O)cc1COc1cccc2cccnc12	8.9	x	x	123.6*	x	x
COc1cccc(S(=O)(=O)N(C)C[C@@H]2Oc3cc(C4=CCCC4)ccc3S(=O)(=O)N([C@@H](C)CO)C[C@@H]2C)c1	x	-1.6	-4.0	-46.1	1.5	3.8
CCN(Cc1ccccc1)S(=O)(=O)c1ccc(OC)c2ncccc12	-2.0	-0.7	-3.4	x	-0.9	4.7
CCCNC(=O)N1[C@H](C#N)[C@@H](c2ccccc2-c2ccccc2)[C@@H]1CO	x	x	-2.6	x	-0.4	4.5
O=C(Nc1ccccc1)N1CCCCN2[C@@H](CO)[C@@H](c3ccc(C#CC4CC4)cc3)[C@@H]2C1	x	4.3	-10.2	x	-3.4	-2.1
CCC(=O)N(C)C[C@H]1Oc2cc(-c3ccccc3F)ccc2S(=O)(=O)N([C@H](C)CO)C[C@H]1C	23.2	0.0	24.5*!	-2.8	0.3	-0.5
CN(C)CC(=O)N1[C@@H]2c3ccc(-c4ccncc4)c(=O)n3C[C@H]1[C@H](CO)[C@H]2C(=O)NC1CCC1	x	55.0	u	-2.2	-2.3	-1.0
